tested on: not listed separately; assay: Anticancer activity against human COLO320 cells after 72 hrs by WST-1 assay; type: functional, cell-based; settings: COLO 320, 72 h
Outline: (§1)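 Cells grown in DMEM with 2 mM L-glutamine, 10% FBS, 2.5% horse serum, penicillin and streptomycin, 37 °C, 5% CO2. Seeded at 2 × 10³/well, exposed 72 h to 0.1–50 µM (DMSO ≤0.2% in medium). WST-1 formazan absorbance read at 450 nm. Inhibition taken as % absorbance reduction versus control; IC50 from non-linear least-squares fit. Triplicate, independent experiments averaged.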

**Q.** For Clc1ccc(-c2noc(-c3cc4ccccc4[nH]3)n2)cc1, which IC50 is on record?
**A.** 13.9 µM

**Q.** For COc1ccc2[nH]c(-c3nc(-c4ccc(Cl)cc4)no3)cc2c1, which IC50 is on record?
**A.** 12.8 µM

**Q.** For Fc1ccc2[nH]c(-c3nc(-c4ccc(Cl)cc4)no3)cc2c1, which IC50 is on record?
**A.** > 50 µM

**Q.** Which IC50 does the source give for O=[N+]([O-])c1ccc2[nH]c(-c3nc(-c4ccc(Cl)cc4)no3)cc2c1 here?
**A.** 7.7 µM

**Q.** For Clc1ccc(-c2noc(-c3cc4cc(Cl)ccc4[nH]3)n2)cc1, which IC50 is on record?
**A.** 25 µM

**Q.** With Cn1c(-c2nc(-c3ccc(Cl)cc3)no2)cc2cc(Cl)ccc21 as the compound, how does the IC50 read?
**A.** 16.9 µM

**Q.** Which IC50 does the source give for COc1ccc(-c2noc(-c3cc4ccccc4[nH]3)n2)cc1 here?
**A.** 27.7 µM

**Q.** With COc1ccc(-c2noc(-c3cc4ccccc4n3C)n2)cc1 as the compound, how does the IC50 read?
**A.** > 50 µM

**Q.** For COc1ccc(-c2noc(-c3cc4cc(OC)ccc4[nH]3)n2)cc1, which IC50 is on record?
**A.** 28.3 µM

**Q.** With COc1ccc(-c2noc(-c3cc4cc(F)ccc4[nH]3)n2)cc1 as the compound, how does the IC50 read?
**A.** 14.8 µM

**Q.** For COc1ccc(-c2noc(-c3cc4cc(Cl)ccc4[nH]3)n2)cc1, which IC50 is on record?
**A.** 9.6 µM

**Q.** With FC(F)(F)c1ccc(-c2noc(-c3sccc3Cl)n2)cc1 as the compound, how does the IC50 read?
**A.** 1.2 µM

tested on: MIA PaCa-2; assay: Anticancer activity against human MIAPaCa2 cells after 72 hrs by WST-1 assay; type: functional, cell-based; settings: MIA PaCa-2, 72 h; outline: as §1

**Q.** Which IC50 does the source give for Clc1ccc(-c2noc(-c3cc4ccccc4[nH]3)n2)cc1 here?
**A.** 19.2 µM

**Q.** With COc1ccc2[nH]c(-c3nc(-c4ccc(Cl)cc4)no3)cc2c1 as the compound, how does the IC50 read?
**A.** 22.7 µM

**Q.** Which IC50 does the source give for Fc1ccc2[nH]c(-c3nc(-c4ccc(Cl)cc4)no3)cc2c1 here?
**A.** > 50 µM

**Q.** Which IC50 does the source give for O=[N+]([O-])c1ccc2[nH]c(-c3nc(-c4ccc(Cl)cc4)no3)cc2c1 here?
**A.** 17.6 µM

**Q.** Which IC50 does the source give for Clc1ccc(-c2noc(-c3cc4cc(Cl)ccc4[nH]3)n2)cc1 here?
**A.** > 50 µM

**Q.** With Cn1c(-c2nc(-c3ccc(Cl)cc3)no2)cc2cc(Cl)ccc21 as the compound, how does the IC50 read?
**A.** > 50 µM

**Q.** Which IC50 does the source give for COc1ccc(-c2noc(-c3cc4ccccc4[nH]3)n2)cc1 here?
**A.** > 50 µM

**Q.** Which IC50 does the source give for COc1ccc(-c2noc(-c3cc4ccccc4n3C)n2)cc1 here?
**A.** 23.1 µM

**Q.** With COc1ccc(-c2noc(-c3cc4cc(OC)ccc4[nH]3)n2)cc1 as the compound, how does the IC50 read?
**A.** 5.6 µM

**Q.** Which IC50 does the source give for COc1ccc(-c2noc(-c3cc4cc(F)ccc4[nH]3)n2)cc1 here?
**A.** 10.3 µM

**Q.** Which IC50 does the source give for COc1ccc(-c2noc(-c3cc4cc(Cl)ccc4[nH]3)n2)cc1 here?
**A.** 7.8 µM

**Q.** With FC(F)(F)c1ccc(-c2noc(-c3sccc3Cl)n2)cc1 as the compound, how does the IC50 read?
**A.** > 50 µM

tested on: MCF7; assay: Anticancer activity against human MCF7 cells after 72 hrs by WST-1 assay; type: functional, cell-based; settings: MCF7, 72 h; outline: as §1

**Q.** With Clc1ccc(-c2noc(-c3cc4ccccc4[nH]3)n2)cc1 as the compound, how does the IC50 read?
**A.** > 50 µM

**Q.** With COc1ccc2[nH]c(-c3nc(-c4ccc(Cl)cc4)no3)cc2c1 as the compound, how does the IC50 read?
**A.** > 50 µM

**Q.** For Fc1ccc2[nH]c(-c3nc(-c4ccc(Cl)cc4)no3)cc2c1, which IC50 is on record?
**A.** > 50 µM

**Q.** Which IC50 does the source give for O=[N+]([O-])c1ccc2[nH]c(-c3nc(-c4ccc(Cl)cc4)no3)cc2c1 here?
**A.** > 50 µM

**Q.** Which IC50 does the source give for Clc1ccc(-c2noc(-c3cc4cc(Cl)ccc4[nH]3)n2)cc1 here?
**A.** > 50 µM

**Q.** For Cn1c(-c2nc(-c3ccc(Cl)cc3)no2)cc2cc(Cl)ccc21, which IC50 is on record?
**A.** > 50 µM

**Q.** With COc1ccc(-c2noc(-c3cc4ccccc4[nH]3)n2)cc1 as the compound, how does the IC50 read?
**A.** > 50 µM

**Q.** With COc1ccc(-c2noc(-c3cc4ccccc4n3C)n2)cc1 as the compound, how does the IC50 read?
**A.** > 50 µM

**Q.** For COc1ccc(-c2noc(-c3cc4cc(OC)ccc4[nH]3)n2)cc1, which IC50 is on record?
**A.** > 50 µM

**Q.** For COc1ccc(-c2noc(-c3cc4cc(F)ccc4[nH]3)n2)cc1, which IC50 is on record?
**A.** > 50 µM

**Q.** Which IC50 does the source give for COc1ccc(-c2noc(-c3cc4cc(Cl)ccc4[nH]3)n2)cc1 here?
**A.** > 50 µM

**Q.** Which IC50 does the source give for FC(F)(F)c1ccc(-c2noc(-c3sccc3Cl)n2)cc1 here?
**A.** > 50 µM

tested on: Jurkat; assay: Anticancer activity against human Jurkat cells after 72 hrs by WST-1 assay; type: functional, cell-based; settings: not given; outline: as §1

**Q.** Which IC50 does the source give for Clc1ccc(-c2noc(-c3cc4ccccc4[nH]3)n2)cc1 here?
**A.** > 50 µM

**Q.** For COc1ccc2[nH]c(-c3nc(-c4ccc(Cl)cc4)no3)cc2c1, which IC50 is on record?
**A.** > 50 µM

**Q.** With Fc1ccc2[nH]c(-c3nc(-c4ccc(Cl)cc4)no3)cc2c1 as the compound, how does the IC50 read?
**A.** > 50 µM

**Q.** Which IC50 does the source give for O=[N+]([O-])c1ccc2[nH]c(-c3nc(-c4ccc(Cl)cc4)no3)cc2c1 here?
**A.** > 50 µM

**Q.** Which IC50 does the source give for Clc1ccc(-c2noc(-c3cc4cc(Cl)ccc4[nH]3)n2)cc1 here?
**A.** > 50 µM

**Q.** For Cn1c(-c2nc(-c3ccc(Cl)cc3)no2)cc2cc(Cl)ccc21, which IC50 is on record?
**A.** > 50 µM

**Q.** Which IC50 does the source give for COc1ccc(-c2noc(-c3cc4ccccc4[nH]3)n2)cc1 here?
**A.** > 50 µM

**Q.** Which IC50 does the source give for COc1ccc(-c2noc(-c3cc4ccccc4n3C)n2)cc1 here?
**A.** > 50 µM

**Q.** For COc1ccc(-c2noc(-c3cc4cc(OC)ccc4[nH]3)n2)cc1, which IC50 is on record?
**A.** > 50 µM

**Q.** Which IC50 does the source give for COc1ccc(-c2noc(-c3cc4cc(F)ccc4[nH]3)n2)cc1 here?
**A.** > 50 µM

**Q.** Which IC50 does the source give for COc1ccc(-c2noc(-c3cc4cc(Cl)ccc4[nH]3)n2)cc1 here?
**A.** > 50 µM

**Q.** With FC(F)(F)c1ccc(-c2noc(-c3sccc3Cl)n2)cc1 as the compound, how does the IC50 read?
**A.** > 50 µM

tested on: COLO 320; assay: Induction of apoptosis in human COLO320 cells assessed as increase in intraneucleosomal DNA fragmentation at 100 uM after 24 hrs by ELISA relative to control; type: functional; settings: not given
Outline: (§2)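 Dosed at 100 µM for 24 h. Trypsin-harvested cells pooled with detached cells. Cytoplasmic histone-associated DNA fragments (released nucleosomes) measured by sandwich ELISA using a mouse monoclonal anti-DNA/histone antibody. Given as fold over untreated control; duplicate, mean ± SEM.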

**Q.** For Clc1ccc(-c2noc(-c3cc4ccccc4[nH]3)n2)cc1, which “fold change (FC)” value is on record?
**A.** 3

**Q.** Which “fold change (FC)” value does the source give for COc1ccc2[nH]c(-c3nc(-c4ccc(Cl)cc4)no3)cc2c1 here?
**A.** 1.8

**Q.** Which “fold change (FC)” value does the source give for O=[N+]([O-])c1ccc2[nH]c(-c3nc(-c4ccc(Cl)cc4)no3)cc2c1 here?
**A.** 1.8

**Q.** With COc1ccc(-c2noc(-c3cc4cc(OC)ccc4[nH]3)n2)cc1 as the compound, how does the “fold change (FC)” value read?
**A.** 1.2

**Q.** Which “fold change (FC)” value does the source give for COc1ccc(-c2noc(-c3cc4cc(F)ccc4[nH]3)n2)cc1 here?
**A.** 1.4

**Q.** For COc1ccc(-c2noc(-c3cc4cc(Cl)ccc4[nH]3)n2)cc1, which “fold change (FC)” value is on record?
**A.** 1.2

tested on: MIA PaCa-2; assay: Induction of apoptosis in human MIAPaCa2 cells assessed as increase in intraneucleosomal DNA fragmentation at 100 uM after 24 hrs by ELISA relative to control; type: functional; settings: not given; outline: as §2

**Q.** With Clc1ccc(-c2noc(-c3cc4ccccc4[nH]3)n2)cc1 as the compound, how does the “fold change (FC)” value read?
**A.** 1

**Q.** Which “fold change (FC)” value does the source give for COc1ccc2[nH]c(-c3nc(-c4ccc(Cl)cc4)no3)cc2c1 here?
**A.** 1.2

**Q.** Which “fold change (FC)” value does the source give for O=[N+]([O-])c1ccc2[nH]c(-c3nc(-c4ccc(Cl)cc4)no3)cc2c1 here?
**A.** 2.7

**Q.** For COc1ccc(-c2noc(-c3cc4cc(OC)ccc4[nH]3)n2)cc1, which “fold change (FC)” value is on record?
**A.** 1.9

**Q.** With COc1ccc(-c2noc(-c3cc4cc(F)ccc4[nH]3)n2)cc1 as the compound, how does the “fold change (FC)” value read?
**A.** 2.2

**Q.** With COc1ccc(-c2noc(-c3cc4cc(Cl)ccc4[nH]3)n2)cc1 as the compound, how does the “fold change (FC)” value read?
**A.** 1.4

tested on: COLO 320; assay: Induction of apoptosis in human COLO320 cells assessed as increase in caspase 3/7 activation at 100 uM after 24 hrs by spectrophotometry relative to control; type: functional; settings: not given
Outline: (§3)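 Seeded at 7 × 10³/well and dosed 100 µM for 24 h. Caspase-3/7 substrate then added; fluorescence read with excitation 485 nm and emission 530 nm. Result given as the ratio of treated-cell signal to untreated vehicle-only cells.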

**Q.** With Clc1ccc(-c2noc(-c3cc4ccccc4[nH]3)n2)cc1 as the compound, how does the “fold change (FC)” value read?
**A.** 0.3

**Q.** Which “fold change (FC)” value does the source give for COc1ccc2[nH]c(-c3nc(-c4ccc(Cl)cc4)no3)cc2c1 here?
**A.** 4.5

**Q.** With O=[N+]([O-])c1ccc2[nH]c(-c3nc(-c4ccc(Cl)cc4)no3)cc2c1 as the compound, how does the “fold change (FC)” value read?
**A.** 6.4

**Q.** With COc1ccc(-c2noc(-c3cc4cc(OC)ccc4[nH]3)n2)cc1 as the compound, how does the “fold change (FC)” value read?
**A.** 1.1

**Q.** For COc1ccc(-c2noc(-c3cc4cc(F)ccc4[nH]3)n2)cc1, which “fold change (FC)” value is on record?
**A.** 2.1

**Q.** Which “fold change (FC)” value does the source give for COc1ccc(-c2noc(-c3cc4cc(Cl)ccc4[nH]3)n2)cc1 here?
**A.** 4.2

tested on: MIA PaCa-2; assay: Induction of apoptosis in human MIAPaCa2 cells assessed as increase in caspase 3/7 activation at 100 uM after 24 hrs by spectrophotometry relative to control; type: functional; settings: not given; outline: as §3

**Q.** For Clc1ccc(-c2noc(-c3cc4ccccc4[nH]3)n2)cc1, which “fold change (FC)” value is on record?
**A.** 1.2

**Q.** With COc1ccc2[nH]c(-c3nc(-c4ccc(Cl)cc4)no3)cc2c1 as the compound, how does the “fold change (FC)” value read?
**A.** 10.1

**Q.** For O=[N+]([O-])c1ccc2[nH]c(-c3nc(-c4ccc(Cl)cc4)no3)cc2c1, which “fold change (FC)” value is on record?
**A.** 23.9

**Q.** Which “fold change (FC)” value does the source give for COc1ccc(-c2noc(-c3cc4cc(OC)ccc4[nH]3)n2)cc1 here?
**A.** 2

**Q.** With COc1ccc(-c2noc(-c3cc4cc(F)ccc4[nH]3)n2)cc1 as the compound, how does the “fold change (FC)” value read?
**A.** 5

**Q.** With COc1ccc(-c2noc(-c3cc4cc(Cl)ccc4[nH]3)n2)cc1 as the compound, how does the “fold change (FC)” value read?
**A.** 1.4

Source: ChEMBL document CHEMBL1250498, “Design, synthesis and pro-apoptotic antitumour properties of indole-based 3,5-disubstituted oxadiazoles” (Eur J Med Chem, 2010)
